Experimental data: ChEMBL document CHEMBL4330145, “Discovery of the Cyclic Lipopeptide Gacamide A by Genome Mining and Repair of the Defective GacA Regulator in Pseudomonas fluorescens Pf0-1” (2019)
Values after ≈ are worked out from the molar mass of the structure shown. Active and inactive are the calls of the source. No cut-off for these calls is given here.

Experiments:
Rhodococcus fascians = experiment: Antibacterial activity against Rhodococcus fascians A44A after 24 hrs by agar diffusion assay; type: functional, organism-based; settings: Rhodococcoides fascians
[1] = system: Stenotrophomonas maltophilia; experiment: Antibacterial activity against Stenotrophomonas maltophilia isolate I-10717 after 24 hrs by agar diffusion assay; type: functional, organism-based
In short: (§1)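 Plates of Columbia agar with 5% sheep blood were overlaid with 3 mL tryptic soy soft agar seeded with a TSB suspension of the test strain. Compound was diluted in DMSO to 1 mg/mL, and 3 μL was spotted on the agar surface. The inhibition-zone diameter was measured after 24 h at 37 °C. Clinical isolates were kept on Mueller−Hinton or blood agar.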

[2] = system: Agrobacterium tumefaciens; experiment: Antibacterial activity against Agrobacterium tumefaciens C58 after 24 hrs by agar diffusion assay; type: functional, organism-based
[3] = system: Agrobacterium tumefaciens; experiment: Antibacterial activity against Agrobacterium tumefaciens B6 after 24 hrs by agar diffusion assay; type: functional, organism-based
Staphylococcus aureus [4] = experiment: Antibacterial activity against Staphylococcus aureus isolate 133 after 24 hrs by agar diffusion assay; type: functional, organism-based; in short: as §1
[5] = system: Staphylococcus epidermidis; experiment: Antibacterial activity against methicillin-resistant Staphylococcus epidermidis isolate LT-1324 after 24 hrs by agar diffusion assay; type: functional, organism-based
In short: (§2)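 Agar diffusion: 5% sheep blood Columbia agar plates overlaid with 3 mL tryptic soy soft agar seeded with a TSB suspension of the clinical isolate. Compound diluted in DMSO to 1 mg/mL, and 3 μL spotted on the agar surface. Inhibition zone diameter measured after 24 h at 37 °C. Strains were maintained on Mueller−Hinton or blood agar.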

Candida albicans [6] = experiment: Antifungal activity against Candida albicans isolate I-11301 after 24 hrs by agar diffusion assay; type: functional, organism-based
[7] = system: Klebsiella pneumoniae subsp. ozaenae; experiment: Antibacterial activity against Klebsiella pneumoniae subsp. ozaenae isolate I-10910 after 24 hrs by agar diffusion assay; type: functional, organism-based; in short: as §1
[8] = system: Arthrobacter crystallopoietes; experiment: Antibacterial activity against Arthrobacter crystallopoietes DSM 20117 after 24 hrs by microtiter plate broth dilution assay; settings: Crystallibacter crystallopoietes, DSM 20117, 24 h
Staphylococcus aureus [9] = experiment: Antibacterial activity against methicillin-resistant Staphylococcus aureus isolate LT-1338 after 24 hrs by agar diffusion assay; type: functional, organism-based; in short: as §2
Erwinia amylovora = experiment: Antibacterial activity against Erwinia amylovora Ea153 after 24 hrs by agar diffusion assay; type: functional, organism-based
Escherichia coli [10] = experiment: Antibacterial activity against Escherichia coli isolate I-11276b after 24 hrs by agar diffusion assay; type: functional, organism-based; in short: as §1
Priestia megaterium = experiment: Antibacterial activity against Bacillus megaterium Km after 24 hrs by agar diffusion assay; type: functional, organism-based
Corynebacterium xerosis = experiment: Antibacterial activity against Corynebacterium xerosis after 24 hrs by agar diffusion assay; type: functional, organism-based
[11] = system: Stenotrophomonas maltophilia; experiment: Antibacterial activity against Stenotrophomonas maltophilia isolate O-16451 after 24 hrs by agar diffusion assay; type: functional, organism-based; in short: as §1
[12] = system: Pseudomonas syringae pv. tomato str. DC3000; experiment: Antibacterial activity against Pseudomonas syringae DC3000 after 24 hrs by agar diffusion assay; type: functional
Candida albicans [13] = experiment: Antifungal activity against Candida albicans isolate I-11134 after 24 hrs by agar diffusion assay; type: functional, organism-based
Citrobacter freundii = experiment: Antibacterial activity against Citrobacter freundii isolate I-11090 after 24 hrs by agar diffusion assay; type: functional, organism-based; in short: as §1
Staphylococcus aureus [14] = experiment: Antibacterial activity against methicillin-resistant Staphylococcus aureus isolate LT-1334 after 24 hrs by agar diffusion assay; type: functional, organism-based; in short: as §2
Micrococcus luteus = experiment: Antibacterial activity against Micrococcus luteus ATCC 4698 after 24 hrs by agar diffusion assay; type: functional, organism-based; settings: NCTC 2665
Bacillus subtilis = experiment: Antibacterial activity against Bacillus subtilis 168 after 24 hrs by agar diffusion assay; type: functional, organism-based; settings: subsp. subtilis str. 168
Pseudomonas aeruginosa = experiment: Antibacterial activity against Pseudomonas aeruginosa isolate I-10968 after 24 hrs by agar diffusion assay; type: functional, organism-based; in short: as §1
Enterococcus faecium [15] = experiment: Antibacterial activity against Enterococcus faecium isolate I-11054 after 24 hrs by agar diffusion assay; type: functional, organism-based; in short: as §1
Listeria welshimeri = experiment: Antibacterial activity against Listeria welshimeri DSM 20650 after 24 hrs by agar diffusion assay; type: functional
Enterococcus faecium [16] = experiment: Antibacterial activity against Enterococcus faecium isolate I-11305b after 24 hrs by agar diffusion assay; type: functional, organism-based; in short: as §1
Staphylococcus aureus [17] = experiment: Antibacterial activity against methicillin sensitive Staphylococcus aureus isolate I-11574 after 24 hrs by agar diffusion assay; type: functional, organism-based; in short: as §1
Pseudomonas fluorescens = experiment: Antibacterial activity against Pseudomonas fluorescence A506 after 24 hrs by agar diffusion assay; type: functional, organism-based
Escherichia coli [18] = experiment: Antibacterial activity against Escherichia coli isolate O-19592 after 24 hrs by agar diffusion assay; type: functional, organism-based; in short: as §1
Staphylococcus aureus [19] = experiment: Antibacterial activity against Staphylococcus aureus after 24 hrs by agar diffusion assay; type: functional, organism-based
Staphylococcus aureus [20] = experiment: Antibacterial activity against methicillin sensitive Staphylococcus aureus isolate 5185 after 24 hrs by agar diffusion assay; type: functional, organism-based; in short: as §1
Staphylococcus simulans = experiment: Antibacterial activity against Staphylococcus simulans isolate 22 after 24 hrs by agar diffusion assay; type: functional, organism-based; in short: as §1
[21] = system: Mycolicibacterium smegmatis; experiment: Antibacterial activity against Mycobacterium smegmatis after 24 hrs by agar diffusion assay; type: functional, organism-based

CCCCCCC[C@@H](O)CC(=O)N[C@H](CC(C)C)C(=O)N[C@H](CC(=O)O)C(=O)N[C@H](CCC(N)=O)C(=O)N[C@H](C(=O)N[C@H](CC(C)C)C(=O)N[C@H](CCC(N)=O)C(=O)N[C@@H]1COC(=O)[C@H]([C@@H](C)CC)NC(=O)[C@@H](CO)NC(=O)[C@H](CC(C)C)NC(=O)[C@H](CC(C)C)NC1=O)[C@H](C)CC
Activity (Rhodococcus fascians): inactive
Activity [1]: inactive
Activity [2]: inactive
Activity [3]: inactive
Activity (Staphylococcus aureus [4]): inactive
Activity [5]: inactive
Activity (Candida albicans [6]): inactive
Activity [7]: inactive
MIC [8]: 32 µg/mL (≈ 22.9 µM)
Activity (Staphylococcus aureus [9]): inactive
Activity (Erwinia amylovora): inactive
Activity (Escherichia coli [10]): inactive
Activity (Priestia megaterium): inactive
Activity (Corynebacterium xerosis): inactive
Activity [11]: inactive
Activity [12]: inactive
Activity (Candida albicans [13]): inactive
Activity (Citrobacter freundii): inactive
Activity (Staphylococcus aureus [14]): inactive
Activity (Micrococcus luteus): inactive
Activity (Bacillus subtilis): inactive
Activity (Pseudomonas aeruginosa): inactive
Activity (Enterococcus faecium [15]): inactive
Activity (Listeria welshimeri): inactive
Activity (Enterococcus faecium [16]): inactive
Activity (Staphylococcus aureus [17]): inactive
Activity (Pseudomonas fluorescens): inactive
Activity (Escherichia coli [18]): inactive
Activity (Staphylococcus aureus [19]): inactive
Activity (Staphylococcus aureus [20]): inactive
Activity (Staphylococcus simulans): inactive
Activity [21]: inactive
